Experimental data gathered from unrelated publications.
Each line is one published result; the experiments were not run side by side. pEC50: −log10 of the molar value.
Effect on: cell growth or viability

| SMILES | cell line | assay | conditions | quantity | value |
| --- | --- | --- | --- | --- | --- |
| CC(=NNC(=O)COc1ccc2c(C)c(Cc3ccccc3)c(=O)oc2c1C)c1ccc(Br)cc1 | MDA-MB-231 | MTT | 1000 µg/mL | viability | 15.1% |
| O=C(C=Cc1ccccc1)Nc1cccc(-c2ccnc(N3CCC(O)CC3)c2)c1 | MDA-MB-231 | MTT | 5 µM | inhibition | 61.6% |
| C[C@@H]1CC[C@@H]([C@@](O)(CNCc2ccccc2)COCc2ccc(F)cc2)[C@H](OCc2ccc(F)cc2)C1 | MDA-MB-231 | MTT | 30 µM, 72 h | inhibition | 98.8% |
| C=CCNC(=S)NNC(=O)COc1ccc2c(C)c(CC)c(=O)oc2c1C | MDA-MB-231 | MTT | 250 µg/mL | viability | 5.87% |
| COc1ccc(CNC[C@](O)(COCc2ccc(OC)cc2)[C@@H]2CC[C@@H](C)C[C@H]2OCc2ccc(OC)cc2)cc1 | MDA-MB-231 | MTT | 10 µM, 72 h | inhibition | 96.8% |
| CCNC(=S)NNC(=O)COc1ccc2c(C)c(CC)c(=O)oc2c1C | MDA-MB-231 | MTT | 125 µg/mL | viability | 45% |
| Cc1c(C(=O)O)ccc2c3n(nc12)[C@@H]1[C@H](C3)N(CC2CC2)[C@@]2(C(=O)Nc3cc(Cl)ccc32)[C@H]1c1cccc(Cl)c1F | hTERT-RPE1 | ATP luminescence | 72 h | GI50 | 21 nM |
| COc1cccc(CNC[C@@](C)(O)[C@@H]2CC[C@@H](C)C[C@H]2OCc2ccccc2)c1 | MDA-MB-231 | MTT | 30 µM, 72 h | inhibition | 95.3% |
| C=CC(=O)NC1CCN(c2ncc3ncnc(Nc4ccc(Oc5ccc6c(c5)ncn6C)c(C)c4)c3n2)CC1 | LCLC-103H |  |  | pEC50 | 8.55 |
| Cc1cccc(/C=C/C(=O)Nc2cc(-c3ccnc(N4CCC(O)CC4)c3)ccn2)c1 | MDA-MB-231 | MTT | 5 µM | inhibition | 75.6% |
| COc1ccc(CNC[C@@](C)(O)[C@@H]2CC[C@@H](C)C[C@H]2OCc2ccccc2)cc1 | MDA-MB-231 | MTT | 30 µM, 72 h | inhibition | 83.5% |
| Cc1c(Cc2ccccc2)c(=O)oc2c(C)c(OCC(=O)NN=Cc3ccc(Cl)cc3)ccc12 | MDA-MB-231 | MTT | 1000 µg/mL | viability | 17.1% |
| CCC[C@H]1NC(=O)[C@H](Cc2cc(Cl)ccc2-c2cnn(C)c2)N(C)C(=O)[C@H](CC(C)C)NC(=O)[C@@H](N(C)C(=O)[C@H](CCCCN2CCOCC2)NC(=O)[C@@H](c2cccnc2)C2CCCCC2)CCCCNC1=O | NCI-H526 | MTT | 5 days | GI50 | 3400 nM |
| C[C@@H]1CC[C@@H]([C@](C)(O)CNCc2ccccc2F)[C@H](OCc2ccccc2)C1 | MDA-MB-231 | MTT | 30 µM, 72 h | inhibition | 44.1% |
| CCc1c(C)c2ccc(OCc3nnc(S)n3N)c(C)c2oc1=O | MDA-MB-231 | MTT | 31.25 µg/mL | viability | 94.3% |
